# Assay results taken from ChEMBL document CHEMBL2163234, “Design and characterization of optimized adenosine A₂A/A₁ receptor antagonists for the treatment of Parkinson's disease” (J Med Chem, 2012).
# pKi: −log10 of the molar value. Active and inactive are the calls of the source. The rule behind the calls is not given here.
# Key:
# Adenosine receptor A2a = Adenosine receptor A2a (Homo sapiens, UniProt P29274); test: Antagonist activity at human Adenosine receptor A2a assessed as inhibition of cAMP production; assay type: functional
# Chain of Adenosine receptor A2a (P29274 whole entry): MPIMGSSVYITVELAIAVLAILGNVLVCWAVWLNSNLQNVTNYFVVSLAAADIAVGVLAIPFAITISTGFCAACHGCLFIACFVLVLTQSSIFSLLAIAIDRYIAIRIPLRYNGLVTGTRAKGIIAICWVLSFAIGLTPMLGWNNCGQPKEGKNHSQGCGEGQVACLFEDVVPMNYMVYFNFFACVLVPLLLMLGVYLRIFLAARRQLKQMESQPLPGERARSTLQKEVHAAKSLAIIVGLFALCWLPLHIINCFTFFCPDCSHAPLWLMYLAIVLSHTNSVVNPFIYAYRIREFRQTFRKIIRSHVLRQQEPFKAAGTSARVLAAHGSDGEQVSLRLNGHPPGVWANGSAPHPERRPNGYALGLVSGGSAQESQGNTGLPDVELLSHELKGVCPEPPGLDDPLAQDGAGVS
# Adenosine receptor A1 = target: T1, Adenosine receptor A1 (Homo sapiens, UniProt P30542); test: Antagonist activity at human Adenosine receptor A1 assessed as inhibition of cAMP production; assay type: functional
# T1 sequence (P30542 whole entry): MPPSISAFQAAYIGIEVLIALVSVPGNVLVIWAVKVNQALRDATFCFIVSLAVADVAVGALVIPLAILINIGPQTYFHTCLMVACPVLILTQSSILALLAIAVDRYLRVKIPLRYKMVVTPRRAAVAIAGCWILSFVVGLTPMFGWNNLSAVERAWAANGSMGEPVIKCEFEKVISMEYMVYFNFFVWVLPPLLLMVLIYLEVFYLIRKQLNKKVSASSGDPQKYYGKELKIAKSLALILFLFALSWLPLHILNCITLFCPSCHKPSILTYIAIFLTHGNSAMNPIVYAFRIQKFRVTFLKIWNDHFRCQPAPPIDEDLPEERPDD
# Mus musculus [1] = test: Reversal of haloperidol-induced catalepsy in po dosed BALB/c mouse measured 1 hr post dose; assay type: functional; settings: for minimal effective dose: read-out: MED
# Procedure, shortened: (§1)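 Fasted male Balb/c mice receive haloperidol 1 mg/kg sc in 0.3% tartaric acid/saline, then drug po in 0.5% methylcellulose 30 min later (0.1–10.0 mg/kg, or 10 mg/kg as % reversal). At 1 h post-dose, forepaws are placed on a bar 3.5 cm high and time in cataleptic position is recorded (max 60 s). Blinded; n = 8–12; mean ± SEM; Dunnett test.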
# Mus musculus [2] = test: Reversal of haloperidol-induced catalepsy in BALB/c mouse at 10 mg/kg, po measured 1 hr post dose; assay type: functional; procedure, shortened: as §1
# Rattus norvegicus [3] = test: Reversal of haloperidol-induced catalepsy in po dosed Sprague-Dawley rat dosed 60 mins before haloperidol challenge and measured 1 hr post dose; assay type: functional; settings: for minimal effective dose: read-out: MED
# Mus musculus [4] = test: Reversal of haloperidol-induced catalepsy in BALB/c mouse assessed as time duration of anticataleptic activity mouse at 10 mg/kg, po; assay type: functional
# Procedure, shortened: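 Duration study: fasted male Balb/c mice are dosed with haloperidol 1 mg/kg sc, then drug 10 mg/kg po in 0.5% methylcellulose. Bar-test catalepsy time (max 60 s) is measured repeatedly at 30 min and at 1, 2 and 4 h after dosing. n = 8 per group; mean ± SEM; Dunnett test.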
# [5] = Volume of distribution at steady state in cynomolgus monkey at 2 mg/kg, iv administered as single dose; assay type: ADME, organism-based, Macaca fascicularis; design: dose 2 mg/kg, route intravenous; settings: in vivo, read-out: Vdss
# Procedure, shortened: (§2)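 Fasted animals (male Sprague-Dawley rats, male Balb/c mice, male and female cynomolgus monkeys) received a single iv dose or oral 10 mg/kg in 0.5% methylcellulose. Blood came from 3–4 animals per time point by orbital sinus (rats) or cardiac puncture (mice), or serially by venipuncture (monkeys). Plasma was acetonitrile-precipitated and analysed by LC-MS/MS (LOQ 0.7–2 ng/mL), with noncompartmental analysis.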
# [6] = Clearance in cynomolgus monkey at 2 mg/kg, iv and 10 mg/kg, po administered as single dose; assay type: ADME, organism-based, Macaca fascicularis; settings: in vivo; procedure, shortened: as §2
# Rattus norvegicus [7] = test: Antiparkinsonian activity in Sprague-Dawley rat 6-OHDA lesion model assessed as increase in number of contralateral rotations dosed orally 6 weeks post OHDA-challenge; assay type: functional, organism-based
# Procedure, shortened: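 Rats receive 6-OHDA 12 μg unilaterally into the medial forebrain bundle. Inclusion required ≥125 contralateral rotations in 1 h after apomorphine 0.05 mg/kg sc. Design is within-subject, with drug 0.1–10.0 mg/kg po in 20% HPβCD after 30 min acclimation. Contralateral 360° turns are counted by a tethered optical sensor for 60 min. Mean ± SEM, n = 16, Tukey test.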
# Rattus norvegicus [8] = test: Antiparkinsonian activity in Sprague-Dawley rat 6-OHDA lesion model assessed as potentiation of 10 mg/kg, po L-DOPA-induced increase in number of contralateral rotations dosed orally 6 weeks post OHDA-challenge; assay type: functional; settings: 1008 h, read-out: MED
# Procedure, shortened: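 Rats lesioned unilaterally in the medial forebrain bundle with 6-OHDA 12 μg were selected by apomorphine rotation (≥125 turns/h). Each rat serves as its own control, with randomized session days. Drug 0.1–10.0 mg/kg po (20% HPβCD) is given and followed 60 min later by L-DOPA 10 mg/kg po plus carbidopa, with rotations recorded over 120 min. Total contralateral turns reported; n = 16; Tukey test.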
# [9] = Clearance in BALB/c mouse at 2 mg/kg, iv and 10 mg/kg, po administered as single dose; assay type: ADME, organism-based; settings: in vivo; procedure, shortened: as §2
# [10] = Clearance in Sprague-Dawley rat at 2 mg/kg, iv and 10 mg/kg, po administered as single dose; assay type: ADME, organism-based; settings: in vivo; procedure, shortened: as §2
# [11] = Volume of distribution at steady state in BALB/c mouse at 2 mg/kg, iv administered as single dose; assay type: ADME, organism-based; design: dose 2 mg/kg, route intravenous; settings: in vivo, read-out: Vdss; procedure, shortened: as §2
# [12] = Volume of distribution at steady state in Sprague-Dawley rat at 2 mg/kg, iv administered as single dose; assay type: ADME, organism-based; design: dose 2 mg/kg, route intravenous; settings: in vivo, read-out: Vdss; procedure, shortened: as §2
# [13] = Half life in BALB/c mouse at 10 mg/kg, po administered as single dose; assay type: ADME, organism-based; design: dose 10 mg/kg, route oral; settings: in vivo; procedure, shortened: as §2
# [14] = Terminal half life in Sprague-Dawley rat at 10 mg/kg, po administered as single dose; assay type: ADME, organism-based; design: dose 10 mg/kg, route oral; settings: in vivo, read-out: beta t1/2 (converted); procedure, shortened: as §2
# [15] = Terminal half life in cynomolgus monkey at 10 mg/kg, po administered as single dose; assay type: ADME, organism-based, Macaca fascicularis; design: dose 10 mg/kg, route oral; settings: in vivo, read-out: beta t1/2 (converted); procedure, shortened: as §2
# [16] = Cmax in BALB/c mouse plasma at 10 mg/kg, po administered as single dose; assay type: ADME, organism-based; design: dose 10 mg/kg, route oral; procedure, shortened: as §2
# [17] = Cmax in Sprague-Dawley rat plasma at 10 mg/kg, po administered as single dose; assay type: ADME, organism-based; design: dose 10 mg/kg, route oral; procedure, shortened: as §2
# [18] = Cmax in cynomolgus monkey plasma at 10 mg/kg, po administered as single dose; assay type: ADME, organism-based, Macaca fascicularis; design: dose 10 mg/kg, route oral; procedure, shortened: as §2
# [19] = Oral bioavailability in BALB/c mouse at 10 mg/kg administered as single dose; assay type: ADME, organism-based; settings: in vivo; procedure, shortened: as §2
# [20] = Oral bioavailability in Sprague-Dawley rat at 10 mg/kg administered as single dose; assay type: ADME, organism-based; settings: in vivo; procedure, shortened: as §2
# [21] = Oral bioavailability in cynomolgus monkey at 10 mg/kg administered as single dose; assay type: ADME, organism-based, Macaca fascicularis; settings: in vivo; procedure, shortened: as §2
# [22] = Cmax in Sprague-Dawley rat brain at 2 mg/kg, iv and 10 mg/kg, po administered as single dose; assay type: ADME, organism-based
# Procedure, shortened: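 Tissue distribution: fasted male Sprague-Dawley rats get 10 mg/kg po in 0.5% methylcellulose. Four rats per time point are euthanized, and brain is weighed, homogenized in methanol, evaporated and reconstituted. Blood and plasma are acetonitrile-treated. Drug levels are measured by LC-MS/MS.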
# Rattus norvegicus [23] = test: Reversal of haloperidol-induced catalepsy in Sprague-Dawley rat assessed as time duration of anticataleptic activity at 1 mg/kg, po dosed 60 mins before haloperidol challenge and measured post dose
# Mus musculus [24] = test: Antiparkinsonian activity in CF-1 mouse assessed as reversal of reserpine-induced akinesia administered orally 18 hrs before reserpine challenge and measured 60 mins post dose by spontaneous locomotor activity assay; settings: CF-1, po, read-out: MED
# Rattus norvegicus [25] = test: Antiparkinsonian activity in Wistar rat assessed as reversal of reserpine-induced akinesia administered orally 18 hrs before reserpine challenge and measured 60 mins post dose by spontaneous locomotor activity assay; settings: for minimal effective dose: po, read-out: MED
# Rattus norvegicus [26] = test: Reversal of haloperidol-induced catalepsy in Sprague-Dawley rat at 10 mg/kg, po dosed 60 mins before haloperidol challenge and measured 1 to 4 hrs post dose; assay type: functional, organism-based; design: dose 10 mg/kg
# [27] = Clearance in cynomolgus monkey at 1 mg/kg, iv and 10 mg/kg, po administered as single dose; assay type: ADME, organism-based, Macaca fascicularis; settings: in vivo; procedure, shortened: as §2
# [28] = Volume of distribution at steady state in cynomolgus monkey at 1 mg/kg, iv administered as single dose; assay type: ADME, organism-based, Macaca fascicularis; design: dose 1 mg/kg, route intravenous; settings: in vivo, read-out: Vdss; procedure, shortened: as §2
compound,measurement,setting,value
CC1CC[C@@H](C)N1Cc1ccc2c(c1)-c1nc(N)nc(-c3ccccc3)c1C2=O (mixture of isomers),pKi,Adenosine receptor A2a,7.88
same,pKi,Adenosine receptor A1,7.43
same,ED50,Mus musculus [1],3.2 mg/kg
Nc1nc(-c2ccccc2)c2c(n1)-c1cc(Cc3cnccc3Cl)ccc1C2=O,pKi,Adenosine receptor A2a,10.00
same,pKi,Adenosine receptor A1,9.30
same,Activity,Mus musculus [2],100%
Nc1nc(-c2ccccc2)c2c(n1)-c1cc(OCCN3CCOCC3)ccc1C2=O,Activity,Rattus norvegicus [3],Dose-dependent effect
same,ED50,Rattus norvegicus [3],0.3 mg/kg
same,minimal effective dose,Rattus norvegicus [3],1 mg/kg
same,ED50,Mus musculus [1],< 0.1 mg/kg
same,minimal effective dose,Mus musculus [1],0.1 mg/kg
same,Time,Mus musculus [4],4 h
same,Vd,[5],2 L/kg
same,clearance,[6],0.42 L/h/kg
same,Activity,Rattus norvegicus [7],Dose-dependent effect
same,minimal effective dose,Rattus norvegicus [8],1 mg/kg
same,clearance,[9],5.82 L/h/kg
same,clearance,[10],1.14 L/h/kg
same,Vd,[11],5 L/kg
same,Vd,[12],1 L/kg
same,half-life,[13],1.1 h
same,half-life,[14],1.2 h
same,half-life,[15],5.5 h
same,Cmax,[16],1.08 µM
same,Cmax,[17],1.65 µM
same,Cmax,[18],2.77 µM
same,bioavailability,[19],61%
same,bioavailability,[20],18%
same,bioavailability,[21],55%
same,Cmax,[22],4.16 µM
same,Time,Rattus norvegicus [23],4 h
same,minimal effective dose,Mus musculus [24],1 mg/kg
same,Activity,Rattus norvegicus [25],Dose-dependent effect
same,minimal effective dose,Rattus norvegicus [25],1 mg/kg
Nc1nc(-c2ccccc2)c2c(n1)-c1cc(CN3CCCC3)ccc1C2=O,Activity,Rattus norvegicus [26],Active
same,ED50,Mus musculus [1],0.2 mg/kg
same,clearance,[9],26.4 L/h/kg
same,clearance,[10],5.1 L/h/kg
same,clearance,[27],3.36 L/h/kg
same,Vd,[11],13 L/kg
same,Vd,[12],7 L/kg
same,Vd,[28],7 L/kg
Nc1nc(-c2ccccc2)c2c(n1)-c1cc(Cc3cccnc3)ccc1C2=O,pKi,Adenosine receptor A2a,9.52
same,pKi,Adenosine receptor A1,8.62
same,ED50,Mus musculus [1],< 1 mg/kg
same,Time,Mus musculus [4],4 h
Nc1nc(-c2ccccc2)c2c(n1)-c1cc(CN3C4CCC3CC4)ccc1C2=O,pKi,Adenosine receptor A2a,8.51
same,pKi,Adenosine receptor A1,6.65
same,ED50,Mus musculus [1],1 mg/kg
Nc1nc(-c2ccccc2)c2c(n1)-c1cc(C(F)(F)c3cccnc3)ccc1C2=O,pKi,Adenosine receptor A2a,8.80
same,pKi,Adenosine receptor A1,7.53
same,Activity,Mus musculus [2],<50%
Nc1nc(-c2ccccc2)c2c(n1)-c1cc(Cc3ccncc3F)ccc1C2=O,pKi,Adenosine receptor A2a,9.15
same,pKi,Adenosine receptor A1,8.60
same,Activity,Mus musculus [2],100%
Nc1nc(-c2ccccc2)c2c(n1)-c1cc(Cc3cncc(F)c3)ccc1C2=O,pKi,Adenosine receptor A2a,8.89
same,pKi,Adenosine receptor A1,8.22
same,Activity,Mus musculus [2],100%
CN1CCN(C(=O)c2ccc3c(c2)-c2nc(N)nc(-c4ccccc4)c2C3=O)CC1,Activity,Rattus norvegicus [3],Dose-dependent effect
same,ED50,Rattus norvegicus [3],0.6 mg/kg
same,minimal effective dose,Rattus norvegicus [3],1 mg/kg
same,ED50,Mus musculus [1],0.4 mg/kg
same,minimal effective dose,Mus musculus [1],1 mg/kg
same,Time,Mus musculus [4],4 h
same,Vd,[5],4 L/kg
same,clearance,[6],0.9 L/h/kg
same,Activity,Rattus norvegicus [7],Dose-dependent effect
same,minimal effective dose,Rattus norvegicus [8],1 mg/kg
same,clearance,[9],2.22 L/h/kg
same,clearance,[10],3.12 L/h/kg
same,Vd,[11],11 L/kg
same,Vd,[12],6 L/kg
same,half-life,[13],3.8 h
same,half-life,[14],3.6 h
same,half-life,[15],4.3 h
same,Cmax,[16],1.7 µM
same,Cmax,[17],0.968 µM
same,Cmax,[18],1.46 µM
same,bioavailability,[19],41%
same,bioavailability,[20],45%
same,bioavailability,[21],47%
same,Cmax,[22],0.459 µM
same,minimal effective dose,Mus musculus [24],1 mg/kg
same,Activity,Rattus norvegicus [25],Dose-dependent effect
same,minimal effective dose,Rattus norvegicus [25],1 mg/kg
N#Cc1cncc(Cc2ccc3c(c2)-c2nc(N)nc(-c4ccccc4)c2C3=O)c1,pKi,Adenosine receptor A2a,8.85
same,pKi,Adenosine receptor A1,8.28
same,Activity,Mus musculus [2],100%
same,Time,Mus musculus [4],2 h
Nc1nc(-c2ccccc2)c2c(n1)-c1cc(C(=O)c3cccnc3)ccc1C2=O,pKi,Adenosine receptor A2a,9.30
same,pKi,Adenosine receptor A1,8.74
same,Activity,Mus musculus [2],<50%
